Measured values from ChEMBL document CHEMBL1141286, “Benzochromenones from the marine crinoid Comantheria rotula inhibit hypoxia-inducible factor-1 (HIF-1) in cell-based reporter assays and differentially suppress the growth of certain tumor cell lines” (J Nat Prod, 2007).

How the values were obtained:
SF-268 = test: Growth inhibition of human SF268 cells; type: functional; conditions: for TGI: read-out: Log TGI (converted)
RPMI-8226 = test: Growth inhibition of human RPMI8226 cells; type: functional
[1] = DPPH radical scavenging activity relative to Trolox; type: functional; parameters: concentration or dose not given beside the values
Outline: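 Compounds were made up as DMSO stocks and diluted in isopropanol to a final 10 μM. Each was mixed with DPPH in isopropanol at 10 μM or 30 μM DPPH, and absorbance was read at 515 nm. Scavenging was calculated as [1 − OD515(compound)/OD515(control)] × 100, then expressed as a percentage of Trolox activity. One experiment was run in triplicate.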

OVCAR-8 = test: Growth inhibition of human OVACAR8 cells; type: functional; conditions: for TGI: read-out: Log TGI (converted)
[2] = Inhibition of 1,10-phenanthroline-induced HIF1 activation in PC3 cells by TK-luciferase assay; type: cell-based; conditions: Homo sapiens, PC-3
Outline: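 HIF-1 reporter (pHRE-TK-Luc) assays in transfected PC-3 or T47D cells; HIF-1 induced by hypoxia or by the hypoxia mimetic 1,10-phenanthroline (10 μM); compounds at half-log concentrations; luciferase activity measured; IC50 from experiments in triplicate.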

CCRF-CEM = test: Growth inhibition of human CCRF-CEM cells; type: functional; conditions: for TGI: read-out: Log TGI (converted)
OVCAR-4 = test: Growth inhibition of human OVACAR4 cells; type: functional; conditions: for TGI: read-out: Log TGI (converted)
NCI/ADR-RES = test: Growth inhibition of human NCI/ADR-RES cells; type: functional; conditions: for TGI: read-out: Log TGI (converted)
SW-620 = test: Growth inhibition of human SW620 cells; type: functional; conditions: for CC50: read-out: Log LC50 (the source's name) (converted); for TGI: read-out: Log TGI (converted)
A549 = test: Growth inhibition of human A549 cells; type: functional; conditions: for CC50: read-out: Log LC50 (the source's name) (converted); for TGI: read-out: Log TGI (converted)
HL-60 = test: Growth inhibition of human HL60 cells; type: functional; conditions: for TGI: read-out: Log TGI (converted)
IGROV-1 = test: Growth inhibition of human IGROV1 cells; type: functional; conditions: for CC50: read-out: Log LC50 (the source's name) (converted); for TGI: read-out: Log TGI (converted)
MOLT-4 = test: Growth inhibition of human MOLT4 cells; type: functional; conditions: for CC50: read-out: Log LC50 (the source's name) (converted); for TGI: read-out: Log TGI (converted)
SF-539 = test: Growth inhibition of human SF539 cells; type: functional; conditions: for TGI: read-out: Log TGI (converted)
[3] = Inhibition of luciferase
Outline: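 Purified recombinant firefly luciferase (QuantiLum, 46.8 μg mL−1) mixed with compound in passive lysis buffer containing BSA (1 mg mL−1); equal volume of luciferase substrate added, light output read; percentage inhibition relative to DMSO control; concentration-response curves up to 30 μM.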

UACC-62 = test: Growth inhibition of human UACC62 cells; type: functional; conditions: for TGI: read-out: Log TGI (converted)
NCI-H460 = test: Growth inhibition of human NCI-H460 cells; type: functional; conditions: for CC50: read-out: Log LC50 (the source's name) (converted); for TGI: read-out: Log TGI (converted)
OVCAR-5 = test: Growth inhibition of human OVACAR5 cells; type: functional; conditions: for TGI: read-out: Log TGI (converted)
[4] = Growth inhibition of human OVACAR3 cells; type: functional; conditions: for CC50: read-out: Log LC50 (the source's name) (converted); for TGI: read-out: Log TGI (converted)
NCI-H23 = test: Growth inhibition of human NCI-H23 cells; type: functional; conditions: for CC50: read-out: Log LC50 (the source's name) (converted); for TGI: read-out: Log TGI (converted)
LOX IMVI = test: Growth inhibition of human LOXIMVI cells; type: functional; conditions: for TGI: read-out: Log TGI (converted)
MDA-MB-435 = test: Growth inhibition of human MDA-MB-435 cells; type: functional; conditions: for TGI: read-out: Log TGI (converted)
TK-10 = test: Growth inhibition of human TK10 cells; type: functional; conditions: for TGI: read-out: Log TGI (converted)
U-251 = test: Growth inhibition of human U251 cells; type: functional; conditions: for TGI: read-out: Log TGI (converted)

SMILES: CCCc1cc(=O)c2c(OC)c3c(OC)cc(O)c(Oc4c(O)cc(OC)c5c(OC)c6c(=O)cc(CCC)oc6cc45)c3cc2o1
- GI50 (SF-268): 12.6 µM
- LC50 (SF-268): 66.1 µM
- TGI (SF-268): 28.8 µM
- GI50 (RPMI-8226): 4.9 µM
- CC50 (RPMI-8226; read-out: Log LC50 (the source's name) (converted)): 70.8 µM
- TGI (RPMI-8226; read-out: Log TGI (converted)): 21.4 µM
- Activity [1]: 40%
- GI50 (OVCAR-8): 4.68 µM
- LC50 (OVCAR-8): 100 µM
- TGI (OVCAR-8): 53.7 µM
- IC50 [2]: 3.9 µM
- GI50 (CCRF-CEM): 2.34 µM
- LC50 (CCRF-CEM): > 100 µM
- TGI (CCRF-CEM): 14.1 µM
- GI50 (OVCAR-4): 2.57 µM
- LC50 (OVCAR-4): 37.2 µM
- TGI (OVCAR-4): 8.51 µM
- GI50 (NCI/ADR-RES): 6.76 µM
- LC50 (concentration killing 50% of cells) (NCI/ADR-RES): 100 µM
- TGI (NCI/ADR-RES): 67.6 µM
- GI50 (SW-620): 11.5 µM
- CC50 (SW-620): 61.7 µM
- TGI (SW-620): 26.3 µM
- GI50 (A549): 11.2 µM
- CC50 (A549): 72.4 µM
- TGI (A549): 28.8 µM
- GI50 (HL-60): 3.89 µM
- LC50 (HL-60): 79.4 µM
- TGI (HL-60): 11.2 µM
- GI50 (IGROV-1): 10.2 µM
- CC50 (IGROV-1): 57.5 µM
- TGI (IGROV-1): 24 µM
- GI50 (MOLT-4): 3.24 µM
- CC50 (MOLT-4): 97.7 µM
- TGI (MOLT-4): 11.5 µM
- GI50 (SF-539): 11.2 µM
- LC50 (SF-539): 50.1 µM
- TGI (SF-539): 23.4 µM
- IC50 [3]: 2.4 µM
- GI50 (UACC-62): 4.9 µM
- LC50 (lethal concentration, 50% cell kill) (UACC-62): 41.7 µM
- TGI (UACC-62): 17 µM
- GI50 (NCI-H460): 10.7 µM
- CC50 (NCI-H460): 89.1 µM
- TGI (NCI-H460): 30.9 µM
- GI50 (OVCAR-5): 7.08 µM
- LC50 (OVCAR-5): 100 µM
- TGI (OVCAR-5): 30.9 µM
- GI50 [4]: 2.19 µM
- CC50 [4]: 57.5 µM
- TGI [4]: 8.71 µM
- GI50 (NCI-H23): 2.45 µM
- CC50 (NCI-H23): 33.9 µM
- TGI (NCI-H23): 6.92 µM
- GI50 (LOX IMVI): 3.47 µM
- LC50 (LOX IMVI): 41.7 µM
- TGI (LOX IMVI): 11.5 µM
- GI50 (MDA-MB-435): 2.24 µM
- LC50 (MDA-MB-435): 15.8 µM
- TGI (MDA-MB-435): 5.13 µM
- GI50 (TK-10): 17 µM
- LC50 (TK-10): 57.5 µM
- TGI (TK-10): 31.6 µM
- GI50 (U-251): 4.68 µM
- LC50 (U-251): 41.7 µM
- TGI (U-251): 15.8 µM

SMILES: CCCc1cc(=O)c2c(OC)c3c(OC)cc(OC)cc3cc2o1
- GI50 (SF-268): > 100 µM
- LC50 (SF-268): > 100 µM
- TGI (SF-268): > 100 µM
- GI50 (OVCAR-8): > 100 µM
- LC50 (OVCAR-8): > 100 µM
- TGI (OVCAR-8): > 100 µM
- IC50 [2]: > 10 µM
- GI50 (CCRF-CEM): 58.9 µM
- LC50 (CCRF-CEM): > 100 µM
- TGI (CCRF-CEM): 100 µM
- GI50 (OVCAR-4): 81.3 µM
- LC50 (OVCAR-4): > 100 µM
- TGI (OVCAR-4): > 100 µM
- GI50 (NCI/ADR-RES): 74.1 µM
- LC50 (concentration killing 50% of cells) (NCI/ADR-RES): > 100 µM
- TGI (NCI/ADR-RES): > 100 µM
- GI50 (SW-620): > 100 µM
- CC50 (SW-620): > 100 µM
- TGI (SW-620): > 100 µM
- GI50 (A549): 58.9 µM
- CC50 (A549): > 100 µM
- TGI (A549): > 100 µM
- GI50 (HL-60): 42.7 µM
- LC50 (HL-60): > 100 µM
- TGI (HL-60): > 100 µM
- GI50 (IGROV-1): 60.3 µM
- CC50 (IGROV-1): > 100 µM
- TGI (IGROV-1): > 100 µM
- GI50 (MOLT-4): > 100 µM
- CC50 (MOLT-4): > 100 µM
- TGI (MOLT-4): 30.2 µM
- GI50 (SF-539): 100 µM
- LC50 (SF-539): > 100 µM
- TGI (SF-539): > 100 µM
- GI50 (UACC-62): > 100 µM
- LC50 (lethal concentration, 50% cell kill) (UACC-62): > 100 µM
- TGI (UACC-62): > 100 µM
- GI50 (NCI-H460): 85.1 µM
- CC50 (NCI-H460): > 100 µM
- TGI (NCI-H460): > 100 µM
- GI50 (OVCAR-5): > 100 µM
- LC50 (OVCAR-5): > 100 µM
- TGI (OVCAR-5): > 100 µM
- GI50 [4]: 38.9 µM
- CC50 [4]: > 100 µM
- TGI [4]: > 100 µM
- GI50 (NCI-H23): > 100 µM
- CC50 (NCI-H23): > 100 µM
- TGI (NCI-H23): > 100 µM
- GI50 (LOX IMVI): 69.2 µM
- LC50 (LOX IMVI): > 100 µM
- TGI (LOX IMVI): > 100 µM
- GI50 (MDA-MB-435): 97.7 µM
- LC50 (MDA-MB-435): > 100 µM
- TGI (MDA-MB-435): > 100 µM
- GI50 (TK-10): 37.2 µM
- LC50 (TK-10): > 100 µM
- TGI (TK-10): > 100 µM
- GI50 (U-251): > 100 µM
- LC50 (U-251): > 100 µM
- TGI (U-251): > 100 µM
